# In ChEMBL document CHEMBL3861994, “1,2,3-Triazole-based inhibitors of Porphyromonas gingivalis adherence to oral streptococci and biofilm formation” (Bioorg Med Chem, 2016):
# Legend:
# [1] = (§1) Inhibition of Porphyromonas gingivalis ATCC 33277 MFA interaction with Streptococcus gordonii DL1(1) antigen 1/2 assessed as inhibition of 5(6)-carboxyfluorescein N-hydroxysuccinimide ester-labeled Porphyromonas gingivalis ATCC 33277 cell adhesion to hexidium iodide-labeled Streptococcus gordonii DL1(1) by measuring inhibition of biofilm formation preincubated with Porphyromonas gingivalis ATCC 33277 for 30 mins followed by addition to Streptococcus gordonii DL1(1) culture measured after 22 hrs by laser scanning confocal microscopy; format: cell-based
# How it was run: (§2)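 Hexidium iodide-labelled S. gordonii (OD600 0.8 in PBS, pH 7.2) was bound to coverslips for 24 h, anaerobic, 37 °C. Carboxyfluorescein-labelled P. gingivalis (OD600 0.4) was preincubated 30 min at room temperature with compound (0–60 μM final, from 1000X DMSO stock), added, then incubated 22 h anaerobically. After fixation, confocal z-stacks (488/552 nm) were taken. IC50 is 50% reduction of the green/red fluorescence ratio; triplicates, three independent experiments.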
# [2] = Cytotoxicity against gingival epithelial cells (unknown origin); format: toxicity, cell-based; details: epithelial cell
# [3] = tested on: Streptococcus gordonii; test: Growth inhibition of Streptococcus gordonii at 40 uM measured after 24 hrs; details: read-out: GI
# [4] = tested on: Porphyromonas gingivalis; test: Growth inhibition of Porphyromonas gingivalis at 40 uM measured after 24 hrs
# [5] = tested on: Streptococcus gordonii; test: Growth inhibition of Streptococcus gordonii at 60 uM measured after 24 hrs; details: read-out: GI
# [6] = tested on: Porphyromonas gingivalis; test: Growth inhibition of Porphyromonas gingivalis at 60 uM measured after 24 hrs
# [7] = tested on: Streptococcus gordonii; test: Growth inhibition of Streptococcus gordonii at 20 uM measured after 24 hrs; details: read-out: GI
# [8] = tested on: Porphyromonas gingivalis; test: Growth inhibition of Porphyromonas gingivalis at 20 uM measured after 24 hrs
# [9] = tested on: ATCC 33277; test: as §1; format: cell-based; how it was run: as §2
# [10] = tested on: Streptococcus gordonii; test: Growth inhibition of Streptococcus gordonii at 5 uM measured after 24 hrs; details: read-out: GI
# [11] = tested on: Porphyromonas gingivalis; test: Growth inhibition of Porphyromonas gingivalis at 5 uM measured after 24 hrs
IC50 [1],Compound,Activity [2],other results
> 60 µM,Fc1cccc(-c2cn(Cc3nc(-c4ccc(Br)cc4)c(-c4ccc(Br)cc4)o3)nn2)c1,Toxic,
47.4 µM,COc1ccc(-c2nc(-c3cccc(-n4cc(-c5cc(C(F)(F)F)cc(C(F)(F)F)c5)nn4)c3)oc2-c2ccc(OC)cc2)cc1,Toxic,
53 µM,COc1ccc(-c2nc(-c3cccc(-n4cc(-c5ccc(F)cc5)nn4)c3)oc2-c2ccc(OC)cc2)cc1,Toxic,inhibition at 40 µM [3]: -22.1%; growth inhibition (GI) [4]: -14.6%
51.5 µM,Fc1ccc(-c2nc(-c3ccc(-n4cc(-c5cccc(F)c5)nn4)cc3)oc2-c2ccc(F)cc2)cc1,Toxic,
> 60 µM,Fc1ccc(-c2nc(Cn3cc(-c4cccc(F)c4)nn3)oc2-c2ccc(F)cc2)cc1,Toxic,
15.2 µM,FC(F)(F)c1ccccc1-c1cn(-c2cccc(-c3nc(-c4ccc(Br)cc4)c(-c4ccc(Br)cc4)o3)c2)nn1,Toxic,inhibition at 40 µM [3]: 2%; growth inhibition (GI) [4]: -0.6%
50.9 µM,Brc1ccc(-c2nc(Cn3cc(-c4cccnc4)nn3)oc2-c2ccc(Br)cc2)cc1,Toxic,
> 60 µM,COc1ccc2cc(-c3cn(Cc4nc(-c5ccccc5)c(-c5ccccc5)o4)nn3)ccc2c1,Toxic,
59.8 µM,Fc1ccc(-c2nc(Cn3cc(-c4cccnc4)nn3)oc2-c2ccc(F)cc2)cc1,Toxic,
25.6 µM,Fc1ccc(-c2nc(-c3ccc(-n4cc(-c5cccnc5)nn4)cc3)oc2-c2ccc(F)cc2)cc1,Toxic,
37.3 µM,COc1ccccc1-c1cn(-c2ccc(-c3nc(-c4ccc(Cl)cc4)c(-c4ccc(Cl)cc4)o3)cc2)nn1,Toxic,
15.4 µM,COc1ccc(-c2nc(-c3cccc(-n4cc(-c5ccccc5OC)nn4)c3)oc2-c2ccc(OC)cc2)cc1,Toxic,inhibition at 40 µM [3]: 0.8%; growth inhibition (GI) [4]: -6.2%
56.8 µM,COc1ccccc1-c1cn(Cc2nc(-c3ccc(Cl)cc3)c(-c3ccc(Cl)cc3)o2)nn1,Toxic,inhibition at 60 µM [5]: 6.6%; growth inhibition (GI) [6]: -19.6%
25.1 µM,FC(F)(F)c1ccccc1-c1cn(-c2ccc(-c3nc(-c4ccc(Cl)cc4)c(-c4ccc(Cl)cc4)o3)cc2)nn1,Toxic,
13 µM,COc1ccc(-c2nc(-c3cccc(-n4cc(-c5ccc6cc(OC)ccc6c5)nn4)c3)oc2-c2ccc(OC)cc2)cc1,Toxic,inhibition at 20 µM [7]: -1.3%; growth inhibition (GI) [8]: 3%
15.7 µM,Fc1cccc(-c2cn(-c3ccc(-c4nc(-c5ccc(Cl)cc5)c(-c5ccc(Cl)cc5)o4)cc3)nn2)c1,Toxic,
57.7 µM,COc1ccc(-c2nc(-c3cccc(-n4cc(-c5cccnc5)nn4)c3)oc2-c2ccc(OC)cc2)cc1,Toxic,
56.7 µM,FC(F)(F)c1ccccc1-c1cn(Cc2nc(-c3ccc(Cl)cc3)c(-c3ccc(Cl)cc3)o2)nn1,Toxic,
15 µM,COc1ccccc1-c1cn(-c2cccc(-c3nc(-c4ccc(Br)cc4)c(-c4ccc(Br)cc4)o3)c2)nn1,Toxic,inhibition [9]: Dose-dependent effect; inhibition at 40 µM [3]: 10.5%; growth inhibition (GI) [4]: 4.3%
33.4 µM,COc1ccc2cc(-c3cn(Cc4nc(-c5ccc(Br)cc5)c(-c5ccc(Br)cc5)o4)nn3)ccc2c1,Toxic,inhibition at 60 µM [5]: -8.6%; growth inhibition (GI) [6]: -9.9%
43 µM,COc1ccccc1-c1cn(Cc2nc(-c3ccc(Br)cc3)c(-c3ccc(Br)cc3)o2)nn1,Toxic,inhibition at 60 µM [5]: 11.1%; growth inhibition (GI) [6]: -12.4%
> 60 µM,Fc1cccc(-c2cn(Cc3nc(-c4ccc(Cl)cc4)c(-c4ccc(Cl)cc4)o3)nn2)c1,Toxic,
36.9 µM,CC(C)CCNc1nc(NCCC(C)C)nc(-c2cn(Cc3nc(-c4ccccc4)c(-c4ccccc4)o3)nn2)n1,Toxic,inhibition at 60 µM [5]: 6.8%; growth inhibition (GI) [6]: 72.8%
> 60 µM,COc1ccccc1-c1cn(Cc2nc(-c3ccccc3)c(-c3ccccc3)o2)nn1,Toxic,
27 µM,COc1ccc(-c2nc(-c3cccc(-n4cc(-c5ccccc5C(F)(F)F)nn4)c3)oc2-c2ccc(OC)cc2)cc1,Toxic,inhibition at 40 µM [3]: -9.7%; growth inhibition (GI) [4]: -1.6%

IC50 [1],Compound,Activity [2],other results
7.7 µM,COc1ccccc1-c1cn(-c2ccc(-c3nc(-c4ccc(F)cc4)c(-c4ccc(F)cc4)o3)cc2)nn1,Toxic,inhibition at 20 µM [7]: -7.8%; growth inhibition (GI) [8]: -0.5%
32.4 µM,COc1ccc2cc(-c3cn(-c4ccc(-c5nc(-c6ccc(Cl)cc6)c(-c6ccc(Cl)cc6)o5)cc4)nn3)ccc2c1,Toxic,
> 60 µM,Fc1ccc(-c2nc(Cn3cc(-c4ccccc4C(F)(F)F)nn3)oc2-c2ccc(F)cc2)cc1,Toxic,
> 60 µM,Clc1ccc(-c2nc(Cn3cc(-c4cccnc4)nn3)oc2-c2ccc(Cl)cc2)cc1,Toxic,
> 60 µM,Fc1ccc(-c2cn(Cc3nc(-c4ccccc4)c(-c4ccccc4)o3)nn2)cc1,Toxic,
> 60 µM,FC(F)(F)c1ccccc1-c1cn(Cc2nc(-c3ccc(Br)cc3)c(-c3ccc(Br)cc3)o2)nn1,Toxic,
31 µM,Brc1ccc(-c2nc(-c3cccc(-n4cc(-c5cccnc5)nn4)c3)oc2-c2ccc(Br)cc2)cc1,Toxic,
40.9 µM,Clc1ccc(-c2nc(-c3ccc(-n4cc(-c5cccnc5)nn4)cc3)oc2-c2ccc(Cl)cc2)cc1,Toxic,
29.3 µM,COc1ccc2cc(-c3cn(Cc4nc(-c5ccc(F)cc5)c(-c5ccc(F)cc5)o4)nn3)ccc2c1,Toxic,inhibition at 60 µM [5]: 0.2%; growth inhibition (GI) [6]: -3.3%
5.9 µM,COc1ccc(-c2nc(-c3cccc(-n4cc(-c5cccc(F)c5)nn4)c3)oc2-c2ccc(OC)cc2)cc1,Toxic,inhibition at 40 µM [3]: -9.1%; growth inhibition (GI) [4]: -2.6%
> 60 µM,COc1ccc(-c2nc(-c3cccc(-n4cc(-c5ccc(Oc6ccccc6)cc5)nn4)c3)oc2-c2ccc(OC)cc2)cc1,Toxic,
> 60 µM,COc1ccccc1-c1cn(Cc2nc(-c3ccc(F)cc3)c(-c3ccc(F)cc3)o2)nn1,Toxic,
5 µM,Fc1cccc(-c2cn(-c3cccc(-c4nc(-c5ccc(Br)cc5)c(-c5ccc(Br)cc5)o4)c3)nn2)c1,Toxic,inhibition at 5 µM [10]: -5.7%; growth inhibition (GI) [11]: -4.3%
> 56.3 µM,Cc1ccccc1-c1cn(Cc2nc(-c3ccccc3)c(-c3ccccc3)o2)nn1,Toxic,
> 60 µM,c1ccc(-c2nc(Cn3cc(-c4cccnc4)nn3)oc2-c2ccccc2)cc1,Toxic,
5.3 µM,COc1ccc2cc(-c3cn(Cc4nc(-c5ccc(Cl)cc5)c(-c5ccc(Cl)cc5)o4)nn3)ccc2c1,Toxic,inhibition at 60 µM [5]: -3.8%; growth inhibition (GI) [6]: 0.3%
20.3 µM,COc1ccc2cc(-c3cn(-c4cccc(-c5nc(-c6ccc(Br)cc6)c(-c6ccc(Br)cc6)o5)c4)nn3)ccc2c1,Toxic,
> 60 µM,CCCCCc1ccc(-c2cn(-c3cccc(-c4nc(-c5ccc(OC)cc5)c(-c5ccc(OC)cc5)o4)c3)nn2)cc1,Toxic,
> 60 µM,FC(F)(F)c1ccccc1-c1cn(Cc2nc(-c3ccccc3)c(-c3ccccc3)o2)nn1,Toxic,
35.5 µM,CCCCCc1ccc(-c2cn(Cc3nc(-c4ccccc4)c(-c4ccccc4)o3)nn2)cc1,Toxic,inhibition at 60 µM [5]: 6.6%; growth inhibition (GI) [6]: -14.5%
> 60 µM,Fc1cccc(-c2cn(Cc3nc(-c4ccccc4)c(-c4ccccc4)o3)nn2)c1,Toxic,
52.2 µM,COc1ccc2cc(-c3cn(-c4ccc(-c5nc(-c6ccc(F)cc6)c(-c6ccc(F)cc6)o5)cc4)nn3)ccc2c1,Toxic,
> 60 µM,FC(F)(F)c1cc(-c2cn(Cc3nc(-c4ccccc4)c(-c4ccccc4)o3)nn2)cc(C(F)(F)F)c1,Toxic,
> 60 µM,c1ccc(Oc2ccc(-c3cn(Cc4nc(-c5ccccc5)c(-c5ccccc5)o4)nn3)cc2)cc1,Toxic,
12.8 µM,Fc1ccc(-c2nc(-c3ccc(-n4cc(-c5ccccc5C(F)(F)F)nn4)cc3)oc2-c2ccc(F)cc2)cc1,Toxic,inhibition at 40 µM [3]: -11%; growth inhibition (GI) [4]: 0.1%
